PglD DTNB = PglD (C. jejuni) enzyme inhibition; purified PglD enzyme, DTNB colorimetric CoA detection; inhibition, % at 12.5 µM; 360,000 compounds, 0.098% hits; in the data active = inhibition above about 16%, passing the limit was not always enough
DENV2 CPE = protects cells from dengue virus 2 cytopathic effect. DENV2-infected cells, cytopathic effect rescue, plate reader. CPE inhibition, % at 9.99 µM. 350,000 compounds, 1.7% hits; in the data active = CPE inhibition above about 20%, passing the limit was not always enough; tested in BHK-21 cells;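 also: 0% = median of neutral control wells and 100% = median of positive control wells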
Statin myotox sup = suppression of simvastatin myotoxicity; C2C12 myotubes + simvastatin, ATP luminescence, 48 h; scaled: DMSO 0, geranylgeraniol control 100; rescue of ATP level, % at 7.49 µM; 330,000 compounds, 0.78% hits; AID 602340;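 active = mean ATP rescue above about 67%, or every replicate alone reaching that limit, limit read from the data, passing the limit was not always enough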;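 also: myotubes were challenged with 10 µM simvastatin during compound exposure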
XiGFP reactiv = reactivates the inactive X chromosome in mouse fibroblasts. AID 743238. 360,000 compounds, 0.055% hits. activation, % at 7.58 µM. XiGFP mouse fibroblasts, % GFP-positive cells imaging, 3 d; cells co-treated with 5-aza-dC sensitizer; scaled so ellipticine positive control = 100%;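 active = mean normalized replicate activation at least 10% and every replicate at or above 10%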;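 also: 0% = median of on-plate neutral control wells and 100% = ellipticine 6 µM median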
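material = 68-5-11 XiGFP fibroblast line | medium = DMEM plus 5-aza-dC sensitizer | schedule = 3 days compound exposure | benchmarks = positive control ellipticine, 6 µM final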
E-sel inducer = induces E-selectin expression in human endothelial cells; activation, % at 7.58 µM; HUVEC E-selectin immunofluorescence imaging; normalized: neutral wells 0, TNF-alpha wells 100; 260,000 compounds, 0.37% hits;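 active = mean E-selectin-positive cell signal at least 10% of the positive control, reached in at least 60% of replicates, without over 20% cell loss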
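Assay system: HUVEC, human umbilical vein endothelial cells / Amount: 3,000 HUVEC/well / Controls: TNF-alpha positive control, DMSO neutral control / Compound dosing: single concentration / Medium: EGM-2 over gelatin coat / Evaluation: percent E-selectin-positive cells / Signal: immunofluorescence imaging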
FGF22 binding = FGF22 (human) thermal shift binding; Q9HCT0; AID 651658; 340,000 compounds, 1.5% hits; recombinant FGF22 thermal shift, SYPRO orange fluorescence; percent of sucrose octasulfate shift, DMSO zero; activity (Tm shift, normalised), % at 9.99 µM;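 active = mean Tm shift, scaled 0 neutral to 100 positive control, at about 1.3% or above, every replicate too, limit read from the data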
Target sequence (Q9HCT0 whole entry, looked up): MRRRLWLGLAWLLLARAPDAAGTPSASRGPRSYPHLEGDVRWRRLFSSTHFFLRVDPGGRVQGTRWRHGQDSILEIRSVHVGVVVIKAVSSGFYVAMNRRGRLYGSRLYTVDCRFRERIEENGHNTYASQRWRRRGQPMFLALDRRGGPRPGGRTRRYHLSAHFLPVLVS
Active calls of the source: *. The list is not random: actives were taken first. Their share in the collection is about 3.3%.

How did CC(=O)Nc1cccc(NC(=S)Nc2ccc(F)c(Cl)c2)c1 do in these assays?
DENV2 CPE: -1; XiGFP reactiv: 0; E-sel inducer: 4; FGF22 binding: 1.3*

How did CCCc1cc2c(cc1NC(=O)c1ccc(C)cc1)OCO2 do in these assays?
Statin myotox sup: 91*

What do the screens show for `CCCNC(=O)Nc1ccc2c(c1)C(=O)N(C)C[C@@H](OC)[C@H](C)CN(C)[C@@H](C)CO2`?
PglD DTNB: -1; DENV2 CPE: -1; Statin myotox sup: -9; XiGFP reactiv: 0; E-sel inducer: 0; FGF22 binding: 0

What do the screens show for `COc1ccc(CN(C)C[C@@H]2OCCCC[C@H](C)Oc3ccc(NC(=O)CCC(F)(F)F)cc3C(=O)N([C@H](C)CO)C[C@H]2C)cc1`?
PglD DTNB: -1; DENV2 CPE: 62*; XiGFP reactiv: 0; E-sel inducer: 0; FGF22 binding: 1

How did COc1ccc(NC(=O)N(C)C[C@H]2Oc3ccc(NC(=O)Cc4cn(C)c5ccccc45)cc3CC(=O)N([C@H](C)CO)C[C@@H]2C)cc1 do in these assays?
PglD DTNB: -1; DENV2 CPE: 3; Statin myotox sup: 7; XiGFP reactiv: 0; E-sel inducer: -10; FGF22 binding: 0

How did Cc1ccc(NC(=O)N2CCCC2C(=O)NCC2CCCO2)cc1 (stereo not given) do in these assays?
PglD DTNB: 0; DENV2 CPE: -2; Statin myotox sup: 0; XiGFP reactiv: 0; FGF22 binding: 43*

How did OCC(O)C1OC(Nc2ccc(Br)cc2)C(O)C1O (stereo not given) do in these assays?
DENV2 CPE: 18; XiGFP reactiv: 0; FGF22 binding: 43*

What do the screens show for `CO[C@H]1CN(C)C(=O)c2ccc(NC(C)=O)cc2OC[C@@H](C)N(S(C)(=O)=O)C[C@@H]1C`?
PglD DTNB: -1; DENV2 CPE: 1; Statin myotox sup: -6; XiGFP reactiv: 0; E-sel inducer: 0; FGF22 binding: 0

How did O=C(Nc1ccccc1F)N[C@@H]1CC[C@H](CCNC(=O)C2CCC2)O[C@H]1CO do in these assays?
PglD DTNB: 2; DENV2 CPE: inconclusive; Statin myotox sup: -2; XiGFP reactiv: 0; E-sel inducer: 0; FGF22 binding: 0

Results for CC(C)(C)NC(=O)c1nn(Cc2ccccc2)c(=O)c2ccccc12 ?
PglD DTNB: -8; DENV2 CPE: 1; Statin myotox sup: 5; XiGFP reactiv: 0; E-sel inducer: 0; FGF22 binding: 43*

How did CCOC(=O)C1=C(C(C)=O)C(c2cccnc2)C(C#N)=C(N)O1 (stereo not given) do in these assays?
Statin myotox sup: 118*

What do the screens show for `CCC(=O)N1[C@H](CO)[C@H]2c3ccccc3N(S(=O)(=O)c3ccc(F)cc3)C[C@H]21`?
PglD DTNB: -3; DENV2 CPE: 2; Statin myotox sup: 17; XiGFP reactiv: 0; E-sel inducer: 0

What do the screens show for `CC(C)CC#Cc1ccc2c(c1)O[C@@H](CN(C)C(=O)c1ccccc1F)[C@H](C)CN([C@@H](C)CO)S2(=O)=O`?
PglD DTNB: 2; DENV2 CPE: 39*; Statin myotox sup: -26; XiGFP reactiv: -1; E-sel inducer: 0; FGF22 binding: -1

What do the screens show for `COc1cccc(C(=O)NCC(=O)NNc2ncnc(N)c2[N+](=O)[O-])c1`?
DENV2 CPE: 0; XiGFP reactiv: 0; FGF22 binding: 43*

What do the screens show for `O=C(C1=NN[C@@H]2C(=O)N(c3cccc(F)c3)C(=O)[C@H]12)c1cnccn1`?
PglD DTNB: 1; DENV2 CPE: 2; Statin myotox sup: 1; XiGFP reactiv: 0; FGF22 binding: 0

Results for O=C(C[C@H]1CC[C@@H](NS(=O)(=O)c2ccccc2)[C@@H](CO)O1)N1CCc2ccccc2C1 ?
PglD DTNB: 1; DENV2 CPE: -5; Statin myotox sup: 7; XiGFP reactiv: -1; E-sel inducer: 0; FGF22 binding: 0

What do the screens show for `Cc1ccc(S(N)(=O)=O)c(C)c1N1CCCC1=O`?
DENV2 CPE: 1; XiGFP reactiv: 0; FGF22 binding: 44*

Results for CN1C(=O)c2cc(NS(=O)(=O)c3ccc(F)cc3)ccc2OC[C@@H]2O[C@@H](CC(=O)NCC(F)(F)F)CC[C@@H]21 ?
PglD DTNB: 3; DENV2 CPE: -13; Statin myotox sup: -29; XiGFP reactiv: 0; E-sel inducer: 0; FGF22 binding: 0

Results for Cc1noc(C)c1S(=O)(=O)Nc1ccc2c(c1)C(=O)N([C@@H](C)CO)C[C@@H](C)[C@H](CN(C)S(=O)(=O)c1ccc(Cl)cc1)OCCCC[C@@H](C)O2 ?
PglD DTNB: -1; DENV2 CPE: -2; Statin myotox sup: -10; XiGFP reactiv: 0; FGF22 binding: -1

What do the screens show for `O=C(CCS(=O)(=O)c1ccccc1)Nc1cccc(-c2nc3ccccc3s2)c1`?
PglD DTNB: -1; DENV2 CPE: -3; Statin myotox sup: 1; XiGFP reactiv: 0; E-sel inducer: 0; FGF22 binding: 1

How did CNC[C@H]1Oc2ncc(/C=C/c3ccccc3)cc2C(=O)N([C@@H](C)CO)C[C@H]1C do in these assays?
Statin myotox sup: -4; XiGFP reactiv: 0; E-sel inducer: 0

What do the screens show for `CC(=O)N/C(=C\c1ccccc1)C(=O)OCC(=O)NC1CCCC1`?
PglD DTNB: 16; DENV2 CPE: 21*; XiGFP reactiv: 0; FGF22 binding: 0

Results for COc1ccc(-n2c(NN)nc3sc4c(c3c2=O)CCCC4)cc1 ?
PglD DTNB: -4; DENV2 CPE: -4; Statin myotox sup: 15; XiGFP reactiv: 0; E-sel inducer: 0; FGF22 binding: 43*

Results for COc1cc(N2CCCC2)ccc1C=O ?
DENV2 CPE: 2; XiGFP reactiv: 0; FGF22 binding: 44*

What do the screens show for `Cc1c(Nc2ccc(C=O)cc2)c(=O)n(-c2ccccc2)n1C`?
DENV2 CPE: 11; Statin myotox sup: 0; XiGFP reactiv: 0; FGF22 binding: 43*

Results for C[C@@H]1CCCCO[C@@H](CN(C)CC2CCCCC2)[C@@H](C)CN([C@H](C)CO)C(=O)c2cc(NS(=O)(=O)c3ccc(F)cc3)ccc2O1 ?
PglD DTNB: 2; DENV2 CPE: -2; Statin myotox sup: 96*; XiGFP reactiv: 0; E-sel inducer: 0; FGF22 binding: 0

Results for O=C1CCC/C(=N/Nc2ccc(Cl)cc2)C1 ?
DENV2 CPE: -1; XiGFP reactiv: 0; E-sel inducer: 8; FGF22 binding: 44*

Results for C[C@@H](NC(=O)C[C@@H]1CC[C@H]2[C@@H](COC[C@@H](O)CN2C(=O)Nc2cc(Cl)cc(Cl)c2)O1)c1ccccc1 ?
PglD DTNB: 3; DENV2 CPE: 2; Statin myotox sup: 10; XiGFP reactiv: 0; E-sel inducer: 0; FGF22 binding: 0

How did CCCNC(=O)Nc1ccc2c(c1)OC[C@H](C)N(C(=O)c1ccccc1F)C[C@@H](C)[C@H](OC)CN(C)C2=O do in these assays?
PglD DTNB: 0; DENV2 CPE: 40*; Statin myotox sup: -8; XiGFP reactiv: 0; E-sel inducer: 0; FGF22 binding: 0
